Data on 40 compounds can be found in ChEMBL document CHEMBL1149175, “Integrating fragment assembly and biophysical methods in the chemical advancement of small-molecule antagonists of IL-2: an approach for inhibiting protein-protein interactions” (J Med Chem, 2004).

One series concerns the target T1, Interleukin-2 (Homo sapiens, UniProt P60568). As to the kind of experiment: Effective concentration required against phosphorylation of Mammary gland factor/STAT5. The format is functional, Mus musculus.
Conditions: not given
Put shortly:
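Mouse CTLL-2 T cells grown to about 1 × 10^6 cells/mL in RPMI/IL-2, starved of IL-2 overnight, then given 2-fold serial compound dilutions in medium with 0.1 ng/mL human IL-2 for 30 min at 37 °C. Phospho-STAT5 measured by western blot and densitometry, plotted against concentration; average of three experiments.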
Target sequence in this assay (P60568 whole entry): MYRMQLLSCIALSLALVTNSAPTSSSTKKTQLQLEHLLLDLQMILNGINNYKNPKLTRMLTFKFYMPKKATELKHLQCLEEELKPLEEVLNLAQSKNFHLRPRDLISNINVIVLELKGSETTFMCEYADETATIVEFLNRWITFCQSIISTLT
On to `CC(C)C[C@@H](N=C(N)N)C(=O)NCC(=O)N1CCC(c2cc(-c3cccc(Cl)c3Cl)nn2C)CC1`, for which the EC50 – broadly, the concentration that produces a half-maximal response – was approximately 25 µM.

For `COC(=O)[C@H](Cc1ccc(C#Cc2ccccc2)cc1)NC(=O)C[C@H]1CCCN(C(=N)N)C1`, the EC50 is 100 µM.

Tested on in another series: not listed separately
As to the kind of experiment: Volume distribution (steady state) of compound was determined in mouse. It counts as ADME, organism-based. As to conditions: in vivo, read-out: Vss. The method, boiled down:
(§1)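 Male CD-1 mice, 10 mg/kg IV bolus via lateral tail vein, 2.5 mg/mL in PEG 400; three mice per time point. Cardiac blood into sodium-EDTA at 0.5–8 h, plasma by LC-MS/MS against a plasma standard curve; parameters from mean concentration–time profiles.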
As for `CC(C)C[C@@H](NC(=N)N)C(=O)NCC(=O)N1CCC(c2cc(-c3ccc(OCc4ccc(C(=O)O)o4)c(Cl)c3Cl)nn2C)CC1`, the Vd turned out to be 1.1 L/kg.

Tested on in the next series: not listed separately
As to the kind of experiment: Plasma clearance in mouse. The format is ADME, organism-based. As to conditions: read-out: Clp. Put shortly: as §1
Turning to `CC(C)C[C@@H](NC(=N)N)C(=O)NCC(=O)N1CCC(c2cc(-c3ccc(OCc4ccc(C(=O)O)o4)c(Cl)c3Cl)nn2C)CC1`, the clearance is 13.6 mL/min/kg.

The target of a further series is T1, Interleukin-2. As to the kind of experiment: Inhibition of mouse Interleukin-2 receptor alpha. As to conditions: target entry is the homologue from another species.
Target sequence in this assay (P60568 whole entry): as above
With `COCC(=O)N[C@@H](Cc1ccc(C#Cc2ccccc2)cc1)C(=O)O`, the midpoint of inhibition, the IC50, lay at 2200 µM.

As for `CNC(=O)C[C@H]1CCCN(C(=N)N)C1`, the IC50 (commonly the midpoint of a concentration-inhibition curve) is more than 10000 µM.

Consider `COC(=O)[C@H](Cc1ccc(C#Cc2ccccc2)cc1)NC(=O)C[C@H]1CCCN(C(=N)N)C1`, for which the IC50 came out at 7 µM.

The target in another series is T1, Interleukin-2. As to the kind of experiment: Concentration required to inhibit mouse interleukin-2 alpha receptor was determined by SPA assay.
Conditions: not given
Put shortly: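 SPA: compounds as 3-fold serial dilutions in DMSO added to 10 nM tritiated propionic acid-labeled IL-2 in Superblock, then to biotinylated IL-2Rα on streptavidin scintillant beads (0.7 mg/mL). Scintillation from receptor-bound IL-2 counted; IC50 by nonlinear regression of counts vs concentration.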
Target sequence in this assay (P60568 whole entry): as above
`N=C(N)N[C@@H](C(=O)NCC(=O)N1CCC(c2cc(-c3ccc(O)cc3Cl)[nH]n2)CC1)C1CCCCC1` yielded an IC50 of 30 µM.

For `CC(C)C[C@@H](N=C(N)N)C(=O)NCC(=O)N1CCC(c2cc(-c3ccc(O)c(Cl)c3Cl)nn2C)CC1`, half-maximal inhibition (IC50) was put at 8.1 µM. Against the preceding compound, the IC50 is about 3.7-fold lower.

On to `COc1ccc(-c2cc(C3CCN(C(=O)CNC(=O)[C@@H](CC(C)C)N=C(N)N)CC3)n(C)n2)c(Cl)c1Cl`, for which 3.5 µM corresponded to half-maximal inhibition (IC50).

Compound `COC(=O)c1ccc(COc2ccc(-c3cc(C4CCN(C(=O)CNC(=O)[C@@H](CC(C)C)N=C(N)N)CC4)n(C)n3)c(Cl)c2Cl)cc1` returned an IC50 of 40 µM. This IC50 is about 11-fold higher than that of the compound before.

`COc1ccc(-c2cc(C3CCN(C(=O)CNC(=O)[C@H](N=C(N)N)C4CCCCC4)CC3)[nH]n2)c(Cl)c1` gave an IC50 of 50 µM. This IC50 and that of the compound before are within 1.5-fold of each other.

For `CC(C)C[C@@H](N=C(N)N)C(=O)NCC(=O)N1CCC(c2cc(-c3ccc(OCc4cccc(C(=O)O)c4)c(Cl)c3Cl)nn2C)CC1`, the IC50 was found to be 0.4 µM.

Turning to `Cc1cccc(-c2cc(C3CCN(C(=O)CNC(=O)[C@H](N=C(N)N)C4CCCCC4)CC3)[nH]n2)c1C`, 130 µM corresponded to half-maximal inhibition (IC50).

Compound `NC(N)=N[C@@H](C(=O)NCC(=O)N1CCC(c2cc(-c3ccccc3)n[nH]2)CC1)C1CCCCC1` came in with an IC50 of 120 µM.

On to `NC(N)=N[C@@H](C(=O)NCC(=O)N1CCC(c2cc(-c3ccccc3Cl)n[nH]2)CC1)C1CCCCC1`, for which the IC50 was found to be 40 µM.

For the compound `N=C(N)N[C@@H](C(=O)NCC(=O)N1CCC(c2cc(-c3ccc(Cl)cc3Cl)[nH]n2)CC1)C1CCCCC1`, the IC50 was 10 µM. This IC50 lies about 4-fold lower than the previous one.

As to `CC(C)C[C@@H](N=C(N)N)C(=O)NCC(=O)N1CCC(c2cc(-c3cccc(Cl)c3Cl)nn2C)CC1`, the half-inhibitory concentration (IC50) worked out at 2 µM.

As to `NC(N)=N[C@@H](C(=O)NCC(=O)N1CCC(c2nc(-c3ccc(Cl)cc3Cl)no2)CC1)C1CCCCC1`, the IC50 was 500 µM.

Turning to `NC(N)=N[C@@H](C(=O)NCC(=O)N1CCC(c2cc(-c3ccc(Cl)c(Cl)c3)n[nH]2)CC1)C1CCCCC1`, half-maximal inhibition (IC50) required 110 µM.

Consider `N=C(N)N[C@@H](C(=O)NCC(=O)N1CCC(c2cccc(-c3ccc(Cl)cc3Cl)c2)CC1)C1CCCCC1`, for which the IC50 was 150 µM.

Take `Cc1cccc(-c2cc(C3CCN(C(=O)CNC(=O)[C@H](N=C(N)N)C4CCCCC4)CC3)[nH]n2)c1`: it took 150 µM to reach half-maximal inhibition (IC50).

`NC(N)=N[C@@H](C(=O)NCC(=O)N1CCC(c2cc(-c3cccc(Cl)c3)n[nH]2)CC1)C1CCCCC1`: the IC50 came out at 130 µM.

As for `CC(C)C[C@@H](N=C(N)N)C(=O)NCC(=O)N1CCC(c2cc(-c3ccc(OCc4ccccc4)c(Cl)c3Cl)nn2C)CC1`, 35 µM corresponded to half-maximal inhibition (IC50).

On to `CC1C(c2cccc(Cl)c2Cl)=NN=C1C1CCN(C(=O)CNC(=O)[C@H](N=C(N)N)C2CCCCC2)CC1` (some centres undefined), for which inhibition was half-maximal at 400 µM (IC50).

As to `CC(C)C[C@@H](N=C(N)N)C(=O)NCC(=O)N1CCC(c2cc(-c3ccc(OCc4ccc(CC(=O)O)cc4)c(Cl)c3Cl)nn2C)CC1`, half-maximal inhibition (IC50) required 0.6 µM. Compared with the last compound, the IC50 is about 670-fold lower.

Compound `Cn1nc(-c2cccc(Cl)c2Cl)cc1C1CCN(C(=O)CNC(=O)[C@H](N=C(N)N)C2CCCCC2)CC1` gave an IC50 of 20 µM.

As to `Cn1nc(C2CCN(C(=O)CNC(=O)[C@H](N=C(N)N)C3CCCCC3)CC2)cc1-c1cccc(Cl)c1Cl`, the half-maximal inhibitory concentration (IC50) amounted to 50 µM.

On to `CC(C)C[C@@H](N=C(N)N)C(=O)NCC(=O)N1CCC(c2cc(-c3ccc(OCc4ccc(C(=O)O)cc4)c(Cl)c3Cl)nn2C)CC1`, for which the IC50 is 0.2 µM.

`Cc1ccccc1-c1cc(C2CCN(C(=O)CNC(=O)[C@H](N=C(N)N)C3CCCCC3)CC2)[nH]n1` came in with a half-inhibitory concentration (IC50) of 50 µM.

The target in a further series is T1, Interleukin-2. As to the kind of experiment: Inhibition of mouse interleukin-2 alpha receptor by ELISA. Conditions: target entry is the homologue from another species. Put shortly: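 ELISA: 15 nM biotinylated IL-2Rα captured on streptavidin-coated wells; 3-fold serial compound dilutions with 5 nM IL-2 (2% DMSO final) in Superblock/0.01% Tween 20 incubated on receptor.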
Target sequence in this assay (P60568 whole entry): as above
As to `COC(=O)[C@H](Cc1ccc(C#Cc2ccccc2)cc1)NC(=O)CNC(=O)[C@@H]1CCCN1C(=N)N`, the IC50 was found to be 720 µM.

For the compound `COC(=O)[C@H](Cc1ccc(C#Cc2ccccc2)cc1)NC(=O)CNC(=O)CNC(=N)N`, the IC50 was more than 2000 µM.

`COC(=O)[C@H](Cc1ccc(C#Cc2ccccc2)cc1)NC(=O)CNC(=O)[C@@H](N=C(N)N)C(C)C` showed an IC50 of 80 µM.

`COC(=O)[C@H](Cc1ccc(C#Cc2ccccc2)cc1)NC(=O)CNC(=O)[C@@H](CC1CCCCC1)N=C(N)N` returned an IC50 of 37 µM.

On to `COC(=O)[C@H](Cc1ccc(C#Cc2ccccc2)cc1)NC(=O)CNC(=O)[C@H](C)N=C(N)N`, for which the IC50 came out at 280 µM.

For `CC[C@@H](C)[C@H](N=C(N)N)C(=O)NCC(=O)N[C@@H](Cc1ccc(C#Cc2ccccc2)cc1)C(=O)OC`, half-maximal inhibition (IC50) required 26 µM.

`COC(=O)[C@H](Cc1ccc(C#Cc2ccccc2)cc1)NC(=O)CNC(=O)[C@@H](N=C(N)N)C(C)(C)C` showed an IC50 of 9 µM.

`COC(=O)[C@H](Cc1ccc(C#Cc2ccccc2)cc1)NC(=O)CNC(=O)[C@H](N=C(N)N)C(C)C` registered an IC50 of more than 2000 µM.

Compound `COC(=O)[C@H](Cc1ccc(C#Cc2ccccc2)cc1)NC(=O)CNC(=O)[C@@H](C)N=C(N)N` showed an IC50 of approximately 2000 µM.

`COC(=O)[C@H](Cc1ccc(C#Cc2ccccc2)cc1)NC(=O)CNC(=O)[C@H](N=C(N)N)C1CCCCC1` came in with an IC50 of 20 µM.

`COC(=O)[C@H](Cc1ccc(C#Cc2ccccc2)cc1)NC(=O)CNC(=O)[C@@H](CCC(N)=O)N=C(N)N` returned a half-maximal inhibitory concentration (IC50) of 900 µM.

In the case of `COC(=O)[C@H](Cc1ccc(C#Cc2ccccc2)cc1)NC(=O)CNC(=O)CN(C)C(=N)N`, the IC50 turned out to be 1200 µM.

With `COC(=O)[C@H](Cc1ccc(C#Cc2ccccc2)cc1)NC(=O)CNC(=O)[C@H]1CCCN1C(=N)N`, 1000 µM corresponded to half-maximal inhibition (IC50). The IC50 values of the last two compounds are within 1.5-fold of each other.

For the next series, the target named is T1, Interleukin-2. As to the kind of experiment: Dissociation constant for human Interleukin-2 by SPR assay.
Conditions: not given
Target sequence in this assay (P60568 whole entry, looked up): as the sequence (P60568 whole entry) above
Regarding `COCC(=O)N[C@@H](Cc1ccc(C#Cc2ccccc2)cc1)C(=O)O`, the KdSPA amounted to 1.5 mM.
